From ChEMBL document CHEMBL1949593, “Stilbene-chalcone hybrids: design, synthesis, and evaluation as a new class of antimalarial scaffolds that trigger cell death through stage specific apoptosis” (J Med Chem, 2012)
pIC50: −log10 of the molar value. Each block holds one compound with its values, some of them ahead of it.

Assays:
Plasmodium falciparum [1] = assay: Antimalarial activity against ring stage chloroquine-sensitive Plasmodium falciparum 3D7 infected in human O positive erythrocytes after 48 hrs by SYBR green 1 fluorescence assay; format: functional, organism-based; settings: 3D7, 48 h
In short: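 P. falciparum 3D7 in O+ human erythrocytes in complete RPMI with Albumax at 37 °C under 5% O2/5% CO2. Culture was sorbitol-synchronized to rings and plated at 2% hematocrit, 1% parasitemia. Drug range was 0–100 μM with 0.4% final DMSO, in triplicate. After 48 h, SYBR Green I fluorescence was read (ex 497/em 520 nm). IC50 was taken by visual matching of 50% growth inhibition.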

Plasmodium falciparum [2] = assay: Antimalarial activity against ring stage chloroquine-resistant Plasmodium falciparum Dd2 infected in human O positive erythrocytes after 48 hrs by SYBR green 1 fluorescence assay; format: functional, organism-based; settings: Dd2, 48 h
In short: (§1)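 Ring-stage cultures were sorbitol-synchronized in O+ human erythrocytes in RPMI 1640 with 0.5% Albumax, hypoxanthine and gentamicin, then plated at 2% hematocrit and 1% parasitemia. Drugs were tested at 0–100 μM (final DMSO 0.4%) in triplicate for 48 h at 37 °C under 5% O2/5% CO2/90% N2. Read-out was SYBR Green I (ex 497/em 520 nm). IC50 was read visually as 50% growth inhibition, with chloroquine as control.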

Plasmodium falciparum [3] = assay: Antimalarial activity against ring stage chloroquine-resistant Plasmodium falciparum INDO infected in human O positive erythrocytes after 48 hrs by SYBR green 1 fluorescence assay; format: functional, organism-based; in short: as §1
[4] = Resistance index, ratio of IC50 for ring stage chloroquine-resistant Plasmodium falciparum INDO to IC50 for ring stage chloroquine-sensitive Plasmodium falciparum 3D7; format: functional
[5] = Resistance index, ratio of IC50 for ring stage chloroquine-resistant Plasmodium falciparum Dd2 to IC50 for ring stage chloroquine-sensitive Plasmodium falciparum 3D7; format: functional
[6] = Therapeutic index, ratio of IC50 for human HeLa cells to IC50 for ring stage chloroquine-sensitive Plasmodium falciparum 3D7; format: cell-based; settings: read-out: Ratio IC50
In short: (§2)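 HeLa or L929 fibroblasts were seeded at 10^4 cells per well in RPMI with 10% FBS, left overnight, then exposed 24 h at 37 °C, 5% CO2. MTT was added for 3 h; formazan was dissolved in DMSO and read at 570 nm. IC50 came from dose–response curves. Index = IC50(mammalian)/IC50(Pf 3D7, SYBR Green assay).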

[7] = Therapeutic index, ratio of IC50 for […] cells to IC50 for ring stage chloroquine-sensitive Plasmodium falciparum 3D7; format: cell-based; settings: mouse, read-out: Ratio IC50; in short: as §2
[8] = Inhibition of Plasmodium falciparum falcipain-2 using benzyloxycarbonyl-Phe-Arg-7-amino-4-methyl coumarin hydrochloride as substrate preincubated for 10 mins prior substrate addition by fluorimetric assay
In short: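 Recombinant falcipain-2 (2 μg) was preincubated 10 min at room temperature with or without compound, in triplicate. Buffer was 100 mM sodium acetate pH 5.5 with 10 mM DTT and 1% final DMSO. Z-Phe-Arg-AMC was then added at 10 μM final. AMC release was read at ex 355/em 460 nm. IC50 was taken by visual matching of 50% inhibition.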

Compound: COc1ccc(/C=C/c2cc(OC)c(O)c(OC)c2)cc1
pIC50 (Plasmodium falciparum [1]): < 4.00

Compound: O=C(/C=C/c1ccco1)c1ccc(/C=C/c2ccccc2)cc1
pIC50 (Plasmodium falciparum [1]): < 4.00

Compound: COc1cc(OC)c(C(=O)/C=C/c2ccc(/C=C/c3cc(OC)c(O)c(OC)c3)cc2)cc1OC
pIC50 (Plasmodium falciparum [1]): 5.37
pIC50 (Plasmodium falciparum [2]): 5.52
pIC50 (Plasmodium falciparum [3]): 5.59
Ratio IC50 [4]: 0.6
Ratio IC50 [5]: 0.7
selectivity ratio [6]: > 46.5
selectivity ratio [7]: 8.4
pIC50 [8]: 4.00

Compound: COc1cc(OC)c(OC)cc1/C=C/C(=O)c1ccc(/C=C/c2cc(OC)c(OS(=O)(=O)c3cc(Cl)cc(Cl)c3)c(OC)c2)cc1
pIC50 (Plasmodium falciparum [1]): < 4.00

Compound: COc1cc(/C=C/c2ccc(C(=O)/C=C/c3ccc(OC)c(OC)c3OC)cc2)cc(OC)c1O
pIC50 (Plasmodium falciparum [1]): 5.31
pIC50 (Plasmodium falciparum [2]): 5.27
pIC50 (Plasmodium falciparum [3]): 5.23
Ratio IC50 [4]: 1.2
Ratio IC50 [5]: 1.1
selectivity ratio [6]: > 43
selectivity ratio [7]: > 43
pIC50 [8]: 4.15

More lines, now with the values ahead:

pIC50 (Plasmodium falciparum [1]): < 4.00
Compound: COc1ccc(/C=C/C(=O)c2ccc(/C=C/c3ccccc3)cc2)cc1

pIC50 (Plasmodium falciparum [1]): 4.80
Compound: COc1cc(OC)c(/C=C/C(=O)c2ccc(/C=C/c3cc(OC)c(O)c(OC)c3)cc2)c(OC)c1

pIC50 (Plasmodium falciparum [1]): 4.21
Compound: COc1cc(OC)c(OC)cc1/C=C/C(=O)c1ccc(O)cc1

pIC50 (Plasmodium falciparum [1]): 4.74
Compound: COc1cc(OC)c(OC)cc1/C=C/C(=O)c1ccc(/C=C/c2ccccc2)cc1

pIC50 (Plasmodium falciparum [1]): 4.59
Compound: O=C(/C=C/c1c[nH]c2ccc(Cl)cc12)c1ccc(/C=C/c2ccccc2)cc1

pIC50 (Plasmodium falciparum [1]): 4.30
Compound: COc1ccc(C(=O)/C=C/c2ccc(/C=C/c3cc(OC)c(O)c(OC)c3)cc2)cc1

pIC50 (Plasmodium falciparum [1]): 4.82
Compound: COc1ccc(/C=C/C(=O)c2ccc(/C=C/c3cc(OC)c(O)c(OC)c3)cc2)cc1
